Tests used:
[1] = Cytotoxicity against rat PC12 cells assessed as cell survival at 100 uM after 24 hrs by MTT assay relative to control; assay type: toxicity, PC-12; details: read-out: Survival
[2] = Cytotoxicity against rat PC12 cells assessed as cell survival at 20 uM after 72 hrs by MTT assay relative to control; assay type: toxicity, PC-12; details: read-out: Survival
[3] = molecular target: T1, Amine oxidase [flavin-containing] A (Homo sapiens, UniProt P21397)
T1 sequence (P21397 whole entry): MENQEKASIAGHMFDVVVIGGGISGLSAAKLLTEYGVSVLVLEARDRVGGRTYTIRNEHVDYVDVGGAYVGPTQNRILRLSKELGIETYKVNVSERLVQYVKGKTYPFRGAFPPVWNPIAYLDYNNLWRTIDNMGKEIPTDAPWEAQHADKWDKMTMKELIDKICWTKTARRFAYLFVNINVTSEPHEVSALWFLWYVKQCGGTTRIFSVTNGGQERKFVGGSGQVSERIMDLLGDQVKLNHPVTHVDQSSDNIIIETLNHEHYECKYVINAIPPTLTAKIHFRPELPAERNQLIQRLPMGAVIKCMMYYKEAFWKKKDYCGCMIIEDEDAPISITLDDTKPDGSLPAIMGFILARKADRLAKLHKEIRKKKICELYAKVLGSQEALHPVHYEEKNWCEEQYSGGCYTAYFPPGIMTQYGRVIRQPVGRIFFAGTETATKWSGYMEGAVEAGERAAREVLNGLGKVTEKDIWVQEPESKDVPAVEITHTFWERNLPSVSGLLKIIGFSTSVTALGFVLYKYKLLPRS

[4] = Neuroprotective activity against 6-OHDA-induced toxicity in rat PC12 cells assessed as cell survival at 20 uM preincubated for 24 hrs followed by 6-OHDA addition measured after 24 hrs by MTT assay relative to control; assay type: functional; details: PC-12, read-out: Survival
In short: (§1)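 PC12 cells seeded 5×10^3/well, after 24 h given compound at 20 μM for 24 h at 37 °C, then exposed to 6-OHDA (40 μM) or rotenone (1 μM) for 24 h. […] Mean ± SEM of three independent experiments.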

[5] = Neuroprotective activity against rotenone-induced toxicity in rat PC12 cells assessed as cell survival at 20 uM preincubated for 24 hrs followed by rotenone addition measured after 24 hrs by MTT assay relative to control; assay type: functional; details: PC-12, read-out: Survival; in short: as §1
[6] = molecular target: T1, Amine oxidase [flavin-containing] A; assay: Inhibition of recombinant human MAO-A using kynuramine as substrate assessed as decrease in 4-hydroxyquinoline production incubated for 20 mins by fluorescence spectrophotometry
in vitro = details: PAMPA

Work on `CC(=O)c1ccc(OCc2ccc(Cl)cc2)cc1F` yielded a viability at 24 h, 100 µM [1] of 105%, a viability at 72 h, 20 µM [2] of 113% and an IC50 [3] of 89 µM. For the same compound, the viability at 20 µM [4] was 142% and the viability at 20 µM [5] was 101%.

Compound `Cc1c(C)c2ccc(OCc3ccc(F)c(F)c3)cc2oc1=O` has a viability at 24 h, 100 µM [1] of 106%, a viability at 72 h, 20 µM [2] of 102% and a viability at 20 µM [4] of 138%. For the same compound, the viability at 20 µM [5] was 117%.

In the case of `O=c1ccoc2cc(OCc3ccc(C(F)(F)F)cc3)ccc12`, the viability at 24 h, 100 µM [1] is reported as 81.2%, the viability at 72 h, 20 µM [2] is reported as 110% and the IC50 [3] is reported as 18.9 µM. It also gave a viability at 20 µM [4] of 123% and a viability at 20 µM [5] of 110%.

In the case of `CC(=O)c1cccc(OCc2ccc(Br)cc2)c1`, the viability at 24 h, 100 µM [1] is reported as 122%, the viability at 72 h, 20 µM [2] is reported as 107% and the IC50 [3] is reported as 53.7 µM. The viability at 20 µM [4] was 109% and the viability at 20 µM [5] was 105%.

Compound `CC(=O)c1ccc(OCc2cccc(Cl)c2)cc1O` has a viability at 24 h, 100 µM [1] of 110%, an IC50 [6] of 17.7 µM and a viability at 72 h, 20 µM [2] of 112%. For the same compound, the IC50 [3] was 48 µM, the viability at 20 µM [4] was 134% and the viability at 20 µM [5] was 93.3%.

With `C#CCN[C@@H]1CCc2ccccc21` [RASAGILINE] the viability at 24 h, 100 µM [1] was 86.9%, the viability at 72 h, 20 µM [2] was 101% and the viability at 20 µM [4] was 135%. It also gave a viability at 20 µM [5] of 109%.

With `O=c1ccoc2cc(OCc3cccc(Cl)c3)ccc12` the viability at 24 h, 100 µM [1] was 73.5%, the viability at 72 h, 20 µM [2] was 119% and the IC50 [3] was 23.6 µM. The viability at 20 µM [4] was 117% and the viability at 20 µM [5] was 101%.

`CC(=O)c1ccc(OCc2ccc(F)cc2)cc1` gave a viability at 24 h, 100 µM [1] of 105%, a viability at 72 h, 20 µM [2] of 123% and an IC50 [3] of over 100 µM. It also gave a viability at 20 µM [4] of 116% and a viability at 20 µM [5] of 88.6%.

`O=C1OCc2cc(OCc3ccc(F)cc3)ccc21` gave a viability at 24 h, 100 µM [1] of 64.9%, a viability at 72 h, 20 µM [2] of 89.7% and an IC50 [3] of 1.33 µM. It also gave a viability at 20 µM [4] of 116% and a viability at 20 µM [5] of 114%.

With `Cc1c(C)c2ccc(OCc3cccc(F)c3)cc2oc1=O` the viability at 24 h, 100 µM [1] was 109%, the viability at 72 h, 20 µM [2] was 108% and the viability at 20 µM [4] was 130%. It also gave a viability at 20 µM [5] of 115%.

`CC(=O)c1ccc(OCc2cccc(F)c2)cc1F` gave a viability at 24 h, 100 µM [1] of 118%, a viability at 72 h, 20 µM [2] of 119% and an IC50 [3] of over 100 µM. It also gave a viability at 20 µM [4] of 116% and a viability at 20 µM [5] of 109%.

`CC1(C)CC(=O)c2ccc(OCc3ccc(Cl)cc3)cc2O1` showed a viability at 24 h, 100 µM [1] of 110%, a viability at 72 h, 20 µM [2] of 109% and an IC50 [3] of over 100 µM. For the same compound, the viability at 20 µM [4] was 143% and the viability at 20 µM [5] was 108%.

`O=c1ccoc2ccc(OCc3ccc(Cl)cc3)cc12` gave a viability at 24 h, 100 µM [1] of 85%, a viability at 72 h, 20 µM [2] of 108% and an IC50 [3] of 4.52 µM. It also gave a viability at 20 µM [4] of 122% and a viability at 20 µM [5] of 115%.

With `O=C1CCOc2cc(OCc3ccc(Cl)cc3)ccc21` the viability at 24 h, 100 µM [1] was 98.6%, the viability at 72 h, 20 µM [2] was 115% and the viability at 20 µM [4] was 143%. For the same compound, the viability at 20 µM [5] was 111%.

For `O=C1OCc2cc(OCc3ccc(C(F)(F)F)cc3)ccc21`, the viability at 72 h, 20 µM [2] was 87.2%, the IC50 [3] was 9.24 µM and the viability at 20 µM [4] was 125%. For the same compound, the viability at 20 µM [5] was 111%.

In the case of `O=C1CCc2ccc(OCc3cccc(Cl)c3)cc2N1`, the viability at 24 h, 100 µM [1] is reported as 76.1%, the viability at 72 h, 20 µM [2] is reported as 97.2% and the IC50 [3] is reported as over 100 µM. The viability at 20 µM [4] was 121% and the viability at 20 µM [5] was 110%.

`CC(=O)c1ccc(OCc2cccc(Cl)c2)cc1` gave a viability at 24 h, 100 µM [1] of 118%, a viability at 72 h, 20 µM [2] of 116% and an IC50 [3] of 88.4 µM. For the same compound, the viability at 20 µM [4] was 123% and the viability at 20 µM [5] was 95.8%.

`O=C1CCCc2cc(OCc3ccc(F)cc3)ccc21` gave a viability at 24 h, 100 µM [1] of 83.3%, an IC50 [3] of 1.29 µM and a viability at 20 µM [4] of 139%. The viability at 20 µM [5] was 95.9%.

In the case of `CC(=O)c1ccc(OCc2cccc(Cl)c2)cc1F`, the viability at 24 h, 100 µM [1] is reported as 108%, the IC50 [3] is reported as over 100 µM and the viability at 20 µM [4] is reported as 133%. It also gave a viability at 20 µM [5] of 112%.

`O=C1CCCc2cc(OCc3ccc(Cl)cc3)ccc21` gave a viability at 24 h, 100 µM [1] of 91.2%, a viability at 72 h, 20 µM [2] of 129% and an IC50 [3] of 0.34 µM. It also gave a viability at 20 µM [4] of 127% and a viability at 20 µM [5] of 110%.

In the case of `CC(=O)c1ccc(OCc2ccc(Cl)cc2)cc1O`, the viability at 24 h, 100 µM [1] is reported as 109%, the viability at 72 h, 20 µM [2] is reported as 126% and the IC50 [3] is reported as 25.3 µM. The Papp at 16 h, 100 ug/ml (in vitro) was 12.7 ×10⁻⁶ cm/s, the viability at 20 µM [4] was 144% and the viability at 20 µM [5] was 105%.

Work on `CC1(C)CC(=O)c2ccc(OCc3ccc(F)cc3)cc2O1` yielded a viability at 24 h, 100 µM [1] of 96.2%, a viability at 72 h, 20 µM [2] of 122% and an IC50 [3] of over 100 µM. For the same compound, the Papp at 16 h, 100 ug/ml (in vitro) was 9.71 ×10⁻⁶ cm/s, the viability at 20 µM [4] was 148% and the viability at 20 µM [5] was 111%.

`O=c1ccoc2ccc(OCc3ccc(F)cc3)cc12` gave a viability at 24 h, 100 µM [1] of 85.2%, a viability at 72 h, 20 µM [2] of 109% and an IC50 [3] of 13.6 µM. The viability at 20 µM [4] was 115% and the viability at 20 µM [5] was 106%.

`CC(=O)c1ccc(OCc2cccc(F)c2)cc1O` gave a viability at 24 h, 100 µM [1] of 107%, an IC50 [6] of 50.7 µM and a viability at 72 h, 20 µM [2] of 115%. It also gave an IC50 [3] of over 100 µM, a Papp at 16 h, 100 ug/ml (in vitro) of 15.9 ×10⁻⁶ cm/s and a viability at 20 µM [4] of 133%. The viability at 20 µM [5] was 106%.

`O=c1ccoc2cc(OCc3ccc(F)cc3)ccc12` showed a viability at 24 h, 100 µM [1] of 72.9%, a viability at 72 h, 20 µM [2] of 119% and an IC50 [3] of 18.5 µM. It also gave a viability at 20 µM [4] of 124% and a viability at 20 µM [5] of 115%.

`O=C1OCc2cc(OCc3ccc(Cl)cc3)ccc21` showed a viability at 24 h, 100 µM [1] of 86.7%, a viability at 72 h, 20 µM [2] of 85.7% and an IC50 [3] of 3.61 µM. The viability at 20 µM [4] was 137% and the viability at 20 µM [5] was 113%.

`CC(=O)c1ccc(OCc2ccc(F)cc2)cc1F` showed a viability at 24 h, 100 µM [1] of 106%, a viability at 72 h, 20 µM [2] of 123% and an IC50 [3] of over 100 µM. The viability at 20 µM [4] was 105% and the viability at 20 µM [5] was 114%.

With `CC(=O)c1cccc(OCc2ccc(Cl)cc2)c1` the viability at 24 h, 100 µM [1] was 117%, the viability at 72 h, 20 µM [2] was 102% and the viability at 20 µM [4] was 132%. For the same compound, the viability at 20 µM [5] was 109%.

Compound `CC(=O)c1ccc(OCc2ccc(F)cc2)cc1O` has a viability at 24 h, 100 µM [1] of 101%, an IC50 [6] of 3.7 µM and a viability at 72 h, 20 µM [2] of 109%. It also gave an IC50 [3] of 43.4 µM, a Papp at 16 h, 100 ug/ml (in vitro) of 13.5 ×10⁻⁶ cm/s and a viability at 20 µM [4] of 144%. It also gave a viability at 20 µM [5] of 98.3%.

`O=C1CCc2ccc(OCc3cccc(Br)c3)cc2N1` gave a viability at 24 h, 100 µM [1] of 80.2%, a viability at 72 h, 20 µM [2] of 108% and an IC50 [3] of 49.2 µM. For the same compound, the Papp at 16 h, 100 ug/ml (in vitro) was 8.89 ×10⁻⁶ cm/s, the viability at 20 µM [4] was 112% and the viability at 20 µM [5] was 134%.

For `Cc1c(C)c2ccc(OCc3ccc(Cl)cc3)cc2oc1=O`, the viability at 24 h, 100 µM [1] was 106%, the viability at 72 h, 20 µM [2] was 104% and the viability at 20 µM [4] was 114%. It also gave a viability at 20 µM [5] of 119%.
